NPY-Y2 antag: blocks the human neuropeptide Y Y2 receptor. P49146. NPY-Y2 expressing cells, antagonist mode. inhibition, % at 2.7 µM. 0.99% of 140,000 active; in the data active means inhibition above about 17%;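 further: 0% = vehicle with agonist challenge and 100% = reference antagonist with challenge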
Target sequence (P49146 whole entry, looked up): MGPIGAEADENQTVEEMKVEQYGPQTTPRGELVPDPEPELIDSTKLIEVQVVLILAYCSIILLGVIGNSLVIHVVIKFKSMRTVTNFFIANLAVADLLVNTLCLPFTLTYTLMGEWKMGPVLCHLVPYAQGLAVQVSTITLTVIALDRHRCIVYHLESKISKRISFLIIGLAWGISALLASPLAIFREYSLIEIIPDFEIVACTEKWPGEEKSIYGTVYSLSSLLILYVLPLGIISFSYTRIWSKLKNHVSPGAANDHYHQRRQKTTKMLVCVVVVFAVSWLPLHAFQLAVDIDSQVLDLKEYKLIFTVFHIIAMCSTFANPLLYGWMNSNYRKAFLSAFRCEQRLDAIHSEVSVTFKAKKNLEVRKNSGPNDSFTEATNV
WT yeast gro inh: growth inhibition of WT yeast, mitochondrial fusion screen | mitochondrial fusion phenotypic screen, WT strain | inhibition, % at 10 µM | 2.1% of 190,000 active; in the data active means inhibition above about 58%; tested in S. cerevisiae
NPY-Y1 antag: NPY-Y1 (human) receptor antagonism; P25929; HEK293-CNG Y1 cells, membrane potential fluorescence; NPY at EC95, then isoproterenol; inhibition, % at 3.6 µM; 1% of 200,000 active;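 active means inhibition above the campaign mean inhibition of all tested compounds plus 3 SD, cut at about 20% in these data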;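 further: 0% = DMSO wells given NPY plus isoproterenol and 100% = isoproterenol alone without NPY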
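Test system: HEK293 cells co-expressing NPY Y1 receptor and cyclic-nucleotide gated channel; Also added: NPY (25 nM), isoproterenol (1 µM), Ro 20-1724 (25 µM); Compound dosing: one concentration, 3.6 µM, in 0.4% DMSO; Timing: dye 3 h, compound 60 min room temperature, stimulation 45 min; Technique: Membrane-potential fluorescent dye readout.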
NPY1 pot ag: potentiators or agonists of human neuropeptide Y receptor Y1; P25929; NPY-Y1 expressing cells, potentiator/agonist activation; activation, % at 3.6 µM; 0.37% of 220,000 active; in the data active means activation above about 33%, passing the limit was not always enough;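 further: cells stimulated with NPY at EC10 then isoproterenol at EC100; 0% = low agonist plus stimulus and 100% = saturating agonist plus stimulus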
RAM network inh: yeast RAM network inhibition | inhibition, % at 50 µM | S. cerevisiae dse1pr::URA3 reporter, 5-FOA growth OD615, 2 d; analog-sensitive cbk1-as2 kinase mutant strain | 1.8% of 190,000 active;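 active means inhibition above a set limit, 3 SD over mean compound inhibition, cut at about 8.4% in these data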;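 further: 0% = DMSO-only wells with no growth and 100% = 10 µM 1-NA-PP1 full growth; inhibition rescues growth on 5-FOA so higher OD means more RAM inhibition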
NPY2 pot ag: potentiators or agonists of human neuropeptide Y receptor Y2; P49146; cells expressing NPY-Y2, potentiator/agonist read-out; activation, % at 3.6 µM; 0.45% of 220,000 active; AID 1359; in the data active means activation above about 27%;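 further: cells stimulated with NPY near EC25 plus isoproterenol at EC100; 0% = vehicle plus submaximal agonist and 100% = vehicle plus saturating agonist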
* hit, by the source's call; . = no result shown. In the library only some 4.9% were active in any assay of this set; here they are far more common.

SMILES	NPY-Y2 antag	WT yeast gro inh	NPY-Y1 antag	NPY1 pot ag	RAM network inh	NPY2 pot ag
CC[n+]1c(/C=C/N(C)c2ccccc2)oc2ccc(Cl)cc21	4	17	5	-8	3	-4
CN(C)C(=O)N1CCN(C(=O)N(C)C)CC1	-2	0	-2	7	1	10
O=C(c1cc2ccccc2o1)N(C1CC1)C1(C(=O)Nc2ccccc2)CCCC1	.	72*	20	-21	4	-12
Cc1cccc2c(C(=O)N3CCN(C(=O)c4ccco4)CC3)cc(-c3cccc(Br)c3)nc12	.	81*	0	-2	2	-8
Cc1ccccc1N(Cc1ccccc1F)S(C)(=O)=O	3	7	-1	3	0	9
O=C(NCc1nnc(SCc2ccc(C(F)(F)F)cc2)n1-c1ccccc1)C12CC3CC(CC(C3)C1)C2	2	72*	0	18	3	16
O=c1[nH]c(CSc2ccccn2)nc2c1cnn2-c1ccccc1	5	19	1	-2	3	3
Cc1nc2ccc(S(=O)(=O)NC(C(=O)Nc3nccs3)C(C)C)cc2s1 (configuration not stated)	8	14	-2	11	1	6
Cc1ccc(S(=O)(=O)N(C)CC(=O)NCc2ccncc2)cc1	1	8	2	-4	1	-3
CCOc1ccccc1OCCN1CCC(Cc2ccccc2)CC1	17*	9	26*	-29	1	-10
CSCCC(NS(=O)(=O)c1ccc2ccccc2c1)C(=O)O (configuration not stated)	6	-1	3	-25	0	-9
CC(=O)c1ccc(NC(=O)c2ccc(S(=O)(=O)N3CCCC3)cc2)cc1	-2	-28	1	16	2	11
CCN(CC)CCCn1c(C)cc2c(c1=O)C(c1cc(OC)c(OC)cc1OC)C(C#N)=C(N)O2 (configuration not stated)	1	5	6	3	1	18
Cc1ccc(C(=O)O/N=C2\CCSc3ccc(C)cc32)cc1	21*	34	23*	-9	4	-12
CCCC/C(C)=N\NC(=O)CNS(=O)(=O)c1ccc([N+](=O)[O-])cc1	0	-2	-6	11	0	-5
Cc1ccc(-c2cn(S(=O)(=O)c3cccc4nsnc34)nc2N)cc1	5	26	-2	-5	3	-17
CCC(=C(c1ccc(OC)cc1)c1ccc(OC)cc1)c1cn(CC(O)CN2CCN(C)CC2)c2ccccc12 (configuration not stated)	-2	80*	0	2	0	16
CCN(CC)S(=O)(=O)c1ccc(OC)c(NC(=O)CSc2cc(Cl)ccc2Cl)c1	-2	11	4	-17	9.2*	-3
Cc1cc(C)c2nc(N3CCCC(C(=O)N4CCN(c5ncccn5)CC4)C3)sc2c1 (configuration not stated)	2	67*	3	14	-2	-39
CC(C)c1cccc(C(C)C)c1NC(=S)Nc1cccc(Cl)c1	.	.	.	8	.	8
O=C(O)Cc1ccc(C(=O)CSc2ccccc2)s1	.	.	.	7	.	-8
Cc1ccc(NC(=O)Cn2c(=O)c(C)nc3ccccc32)cc1	.	2	-4	2	3	2
Cc1cc([N+](=O)[O-])nn1CCCC(=O)Nc1cc(Oc2ccc(F)cc2)cc([N+](=O)[O-])c1	2	27	1	8	8.9*	-12
COCc1nc2ccccc2n1Cc1ccccc1	6	15	3	-27	0	6
Cc1ccc2c(c1)c1c3n2CCCN(Cc2ccccc2)C3CCC1 (configuration not stated)	2	81*	1	-15	1	-5
SMILES	NPY-Y2 antag	WT yeast gro inh	NPY-Y1 antag	NPY1 pot ag	RAM network inh	NPY2 pot ag
CCN1CCN(c2cc(C(C)(C)C)nc3c(-c4ccccc4)c(C)nn23)CC1	3	94*	6	12	0	10
CC(C)(C)N=C1NN=C(c2cc3ccccc3o2)CS1	0	67*	1	9	0	10
CSc1ccc(C2(O)Cc3cccc[n+]3C2c2ccccc2)cc1 (configuration not stated)	.	.	.	0	.	11
COc1cc(C(=O)Nc2cccc(-c3nc4cc(C)ccc4o3)c2)cc(OC)c1OC	1	9	1	-20	8.7*	6
N=c1n(CCN2CCCCC2)c2ccccc2n1CC(O)c1ccc(Cl)c(Cl)c1 (configuration not stated)	53*	-11	36*	-37	2	-23
COC(=O)/C(=N/Nc1ccccc1C)Sc1nnc(C(O)c2ccccc2)n1-c1ccccc1 (configuration not stated)	-1	-7	-6	5	8.8*	9
CCc1ccc(Nc2nc(N)nc(CSc3nc4ccccc4s3)n2)cc1	4	72*	12	-13	7	-2
CCOc1cc(NC(=O)c2cccs2)c(OCC)cc1NC(=O)c1ccccn1	.	1	2	-10	3	-9
Cc1cccc(C(=O)NC2CCN(C(=S)NCc3ccco3)CC2)c1	0	26	-3	4	1	-4
S=c1[nH]cc(-c2ccccc2)n1-c1cccc(Cl)c1	-2	-18	-6	39*	4	32*
CC(O)CNc1nc2sc3c(c2c(=O)n1CCc1ccccc1)CCCCC3 (configuration not stated)	-4	75*	-4	3	3	17
Cc1nn(Cc2ccccc2Cl)c(C)c1C(=O)NC1=NCCS1	0	11	6	-3	2	-5
COc1cc(-c2nnco2)cc(OC)c1OC	.	10	3	-9	1	-5
CS(=O)c1nc(-c2ccc(Br)cc2)cc(-c2ccccc2)c1C#N (configuration not stated)	2	7	-9	101*	2	66*
O=C(NCCc1c[nH]c2ccccc12)/C(=C/c1cccnc1)NC(=O)c1ccccc1	.	-13	-1	-3	0	7
O=c1cc(CSc2nnc(-c3cccs3)n2Cc2ccccc2)nc2sc3ccccc3n12	8	20	-2	-25	8.6*	21
Clc1ccc(NC2(c3nnnn3C3CCCCC3)CCCCC2)cc1	7	-8	5	-11	3	8
Cc1ccc(NC(=S)NCCC(c2ccccc2)c2ccccc2)c(C)c1	5	65*	3	4	6	-14
Cc1ccc(C2=CC(C)(c3ccc(C)cc3)Nc3nc(C(F)(F)F)nn32)cc1 (configuration not stated)	12	71*	6	-19	2	-10
CCOC(=O)c1ccc(NC(=O)CSc2nc(NC(=O)c3ccccc3)c3c(C)c(C)oc3n2)cc1	3	20	9	-8	6	-7
Cc1ccc(C)c(NC(=O)c2ccccc2NS(=O)(=O)c2cc([N+](=O)[O-])ccc2C)c1	10	80*	2	22	4	24

From PubChem
